Test results published in ChEMBL document CHEMBL3351511, “Protective effects of lupeol against D-galactosamine and lipopolysaccharide-induced fulminant hepatic failure in mice” (J Nat Prod, 2014).
Active and inactive are the calls of the source. The rule behind the calls is not given here.

Columns and labels:
Mus musculus [1] = test: Protective effect in po dosed GalN/LPS-induced ICR mouse FHF liver injury model assessed as survival administered 1 hr prior to GalN/LPS challenge measured up to 24 hrs; type: functional, organism-based
Mus musculus [2] = test: Effect on serum ALT level in ICR mouse at 100 mg/kg, po after 1 hr (reference value: 57.4 +/- 8.8 U/L); type: ADME, organism-based; parameters: dose 100 mg/kg, route oral; conditions: in vivo
Mus musculus [3] = test: Toxicity in ICR mouse assessed as survival at 100 mg/kg, po; type: organism-based; parameters: dose 100 mg/kg, route oral; conditions: in vivo
Outline: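 One hour later they received intraperitoneal PBS vehicle in place of GalN/LPS. Survival was monitored up to 24 h, with 10 mice per survival group, alongside vehicle-only controls.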

Mus musculus [4] = test: Effect on liver histology in ICR mouse at 100 mg/kg, po after 1 hr by hematoxylin/eosin-labeled microscopic analysis relative to control; type: ADME, organism-based; parameters: dose 100 mg/kg, route oral; conditions: in vivo
Outline: (§1)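 Liver taken 6 h after challenge, fixed in 10% neutral-buffered formalin, paraffin-embedded, cut at 5 μm, H&E-stained. One pathologist scored random nonconsecutive fields blinded at 200×; n = 6−8.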

Mus musculus [5] = test: Effect on serum ALT level in GalN/LPS-induced ICR mouse FHF liver injury model at 100 mg/kg, po administered 1 hr prior to GalN/LPS challenge measured after 6 hrs (reference value: 2704 +/- 244.2 U/L); type: functional
Mus musculus [6] = test: Effect on liver histology in GalN/LPS-induced ICR mouse FHF liver injury model assessed as reversal of necrosis and inflammatory cell infiltration at 100 mg/kg, po administered 1 hr prior to GalN/LPS challenge measured after 6 hrs by hematoxylin/eosin-labeled microscopic analysis; type: functional, organism-based; parameters: dose 100 mg/kg; outline: as §1
Mus musculus [7] = test: Effect on serum TNF-alpha level in ICR mouse at 100 mg/kg, po after 1 hr by ELISA (reference value: 42.6 +/- 1.7 pg/ml); type: ADME, organism-based; parameters: dose 100 mg/kg, route oral; conditions: in vivo
Mus musculus [8] = test: Effect on serum TNF-alpha level in GalN/LPS-induced ICR mouse FHF liver injury model at 100 mg/kg, po administered 1 hr prior to GalN/LPS challenge measured after 6 hrs by ELISA (reference value: 250.8 +/- 5.4 pg/ml); type: functional
Mus musculus [9] = test: Effect on serum IL-6 level in ICR mouse at 100 mg/kg, po after 1 hr by ELISA (reference value: 73.3 +/- 13.1 pg/ml); type: ADME, organism-based; parameters: dose 100 mg/kg, route oral; conditions: in vivo
Mus musculus [10] = test: Effect on serum IL-6 level in GalN/LPS-induced ICR mouse FHF liver injury model at 100 mg/kg, po administered 1 hr prior to GalN/LPS challenge measured after 6 hrs by ELISA (reference value: 654.1 +/- 19.7 pg/ml); type: functional
Mus musculus [11] = test: Protective effect in GalN/LPS-induced ICR mouse FHF liver injury model assessed as reduction in TLR4 protein level at 100 mg/kg, po administered 1 hr prior to GalN/LPS challenge measured after 6 hrs by Western blotting analysis relative to vehicle-treated control; type: functional, organism-based; parameters: dose 100 mg/kg
Outline: (§2)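 Oral pretreatment in olive oil 1 h before ip GalN (800 mg/kg)/LPS (40 μg/kg); liver harvested at 6 h and stored at −75 °C. SDS-PAGE and PVDF transfer used total extract (16−20 μg) for TLR4, MyD88, TRIF, IRAK-1, TRAF6 and IRAK-M, cytosolic (16 μg) for IκB, and nuclear (12 μg) for NF-κB p65. Blots were blocked in 5% milk, given primary antibody overnight at 4 °C, developed by ECL and quantified by densitometry as fold change; n = 6−8.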

Mus musculus [12] = test: Protective effect in GalN/LPS-induced ICR mouse FHF liver injury model assessed as reduction in MyD88 protein level at 100 mg/kg, po administered 1 hr prior to GalN/LPS challenge measured after 6 hrs by Western blotting analysis relative to vehicle-treated control; type: functional, organism-based; parameters: dose 100 mg/kg; outline: as §2
Mus musculus [13] = test: Protective effect in GalN/LPS-induced ICR mouse FHF liver injury model assessed as reduction in TRIF protein level at 100 mg/kg, po administered 1 hr prior to GalN/LPS challenge measured after 6 hrs by Western blotting analysis relative to vehicle-treated control; type: functional, organism-based; parameters: dose 100 mg/kg; outline: as §2
Mus musculus [14] = test: Protective effect in GalN/LPS-induced ICR mouse FHF liver injury model assessed as reduction in IRAK1 protein level at 100 mg/kg, po administered 1 hr prior to GalN/LPS challenge measured after 6 hrs by Western blotting analysis relative to vehicle-treated control; type: functional, organism-based; parameters: dose 100 mg/kg; outline: as §2
Mus musculus [15] = test: Protective effect in GalN/LPS-induced ICR mouse FHF liver injury model assessed as reduction in TRAF6 protein level at 100 mg/kg, po administered 1 hr prior to GalN/LPS challenge measured after 6 hrs by Western blotting analysis relative to vehicle-treated control; type: functional, organism-based; parameters: dose 100 mg/kg; outline: as §2
Mus musculus [16] = test: Protective effect in GalN/LPS-induced ICR mouse FHF liver injury model assessed as increase in IRAK-M protein level at 100 mg/kg, po administered 1 hr prior to GalN/LPS challenge measured after 6 hrs by Western blotting analysis relative to vehicle-treated control; type: functional, organism-based; parameters: dose 100 mg/kg; outline: as §2
Mus musculus [17] = test: Protective effect in GalN/LPS-induced ICR mouse FHF liver injury model assessed as reduction in NF-kappaB protein level at 100 mg/kg, po administered 1 hr prior to GalN/LPS challenge measured after 6 hrs by Western blotting analysis relative to vehicle-treated control; type: functional, organism-based; parameters: dose 100 mg/kg; outline: as §2
Mus musculus [18] = test: Protective effect in GalN/LPS-induced ICR mouse FHF liver injury model assessed as increase in I-kappaB protein level at 100 mg/kg, po administered 1 hr prior to GalN/LPS challenge measured after 6 hrs by Western blotting analysis relative to vehicle-treated control; type: functional, organism-based; parameters: dose 100 mg/kg; outline: as §2
Mus musculus [19] = test: Protective effect in GalN/LPS-induced ICR mouse FHF liver injury model assessed as reduction in TNF-alpha mRNA expression at 100 mg/kg, po administered 1 hr prior to GalN/LPS challenge measured after 6 hrs by RT-PCR analysis relative to vehicle-treated control; type: functional, organism-based; parameters: dose 100 mg/kg
Outline: (§3)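 Oral pretreatment in olive oil 1 h before ip GalN (800 mg/kg)/LPS (40 μg/kg), with liver collected at 6 h. mRNA quantified by SYBR green real-time RT-PCR. Cycling: TNF-α 45 cycles (94/65/72 °C) and IL-6 32 cycles (94/58/72 °C). Levels normalized to β-actin by the Ct method. Mean ± SEM, n = 6−8.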

Mus musculus [20] = test: Protective effect in GalN/LPS-induced ICR mouse FHF liver injury model assessed as reduction in IL-6 mRNA expression at 100 mg/kg, po administered 1 hr prior to GalN/LPS challenge measured after 6 hrs by RT-PCR analysis relative to vehicle-treated control; type: functional, organism-based; parameters: dose 100 mg/kg; outline: as §3

C=C(C)[C@@H]1CC[C@]2(C)CC[C@]3(C)[C@H](CC[C@@H]4[C@@]5(C)CC[C@H](O)C(C)(C)[C@@H]5CC[C@]43C)[C@@H]12 [LUPEOL]
Activity (Mus musculus [1]): Dose-dependent effect
Activity (Mus musculus [2]): 58.1 U/L
Activity (Mus musculus [3]): Non-toxic
Activity (Mus musculus [4]): Non-toxic
Activity (Mus musculus [5]): 682 U/L
Activity (Mus musculus [6]): Active
Activity (Mus musculus [7]): 41 pg/mL
Activity (Mus musculus [8]): 109 pg/mL
Activity (Mus musculus [9]): 75.1 pg/mL
Activity (Mus musculus [10]): 108.8 pg/mL
Activity (Mus musculus [11]): Active
Activity (Mus musculus [12]): Active
Activity (Mus musculus [13]): inactive
Activity (Mus musculus [14]): Active
Activity (Mus musculus [15]): Active
Activity (Mus musculus [16]): Active
Activity (Mus musculus [17]): Active
Activity (Mus musculus [18]): Active
Activity (Mus musculus [19]): Active
Activity (Mus musculus [20]): Active
